Measured values published in article PMC7016294 (Acta Pharmaceutica Sinica. B, 2019).
“And” between values parts separate entries of the source, which are not always exact repeats. Equal entries are not always repeated. Each block holds one compound with its values, some of them ahead of it.

Key:
[1] = test system: peripheral blood lymphocytes; assay: Peripheral blood lymphocytes; assay type: in vivo; conditions: SD rats, single oral dose (3 mg/kg), 1 week later
In short: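 Male SD rats (6–8 weeks) were randomised and bled (20 μL, tail vein) for a baseline (0 h) lymphocyte count on a haematology analyser. Each received one oral dose of test compound (0.3, 1 or 3 mg/kg, in distilled water) or vehicle. Lymphocytes were counted again at 2, 4, 8, 12, 24, 72, 96, 144 and 168 h; n = 5.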

[2] = Heart rate measurement after a single oral dose; assay type: in vivo; conditions: SD rats, single oral dose 10 mg/kg
In short: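 Male SD rats (6–8 weeks) had baseline heart rate taken with a non-invasive rodent blood-pressure/heart-rate meter. They then received a single oral 10 mg/kg dose of test compound in distilled water, or vehicle. Heart rate was re-measured at 2, 4, 8, 12, 24 and 48 h after dosing; n = 5.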

[3] = test system: SDS-induced skin irritation; assay: SDS-induced acute skin irritation and inflammation mouse model; assay type: in vivo; conditions: KM mice, MTX 1.5 mg/kg, data not shown
In short: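 Female KM mice had back hair removed and received 200 μL 15% SDS topically once daily for 7 days. From Day 8 they were dosed orally each day for 10 days with test compound (0.3–2.4 mg/kg, in water) or vehicle. On Day 18, skin thickness was measured. Skin was then fixed in 4% paraformaldehyde, cut into 5 μm H&E sections and scored blind (0–3 each) for epidermal thickening, fibroplasia, inflammatory infiltration and vasodilatation; n = 11.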

[4] = target: T1, S1P4 (EDG6) (Homo sapiens, UniProt O95977); assay: β-arrestin assay; assay type: cell-based
T1 sequence (O95977 1-384): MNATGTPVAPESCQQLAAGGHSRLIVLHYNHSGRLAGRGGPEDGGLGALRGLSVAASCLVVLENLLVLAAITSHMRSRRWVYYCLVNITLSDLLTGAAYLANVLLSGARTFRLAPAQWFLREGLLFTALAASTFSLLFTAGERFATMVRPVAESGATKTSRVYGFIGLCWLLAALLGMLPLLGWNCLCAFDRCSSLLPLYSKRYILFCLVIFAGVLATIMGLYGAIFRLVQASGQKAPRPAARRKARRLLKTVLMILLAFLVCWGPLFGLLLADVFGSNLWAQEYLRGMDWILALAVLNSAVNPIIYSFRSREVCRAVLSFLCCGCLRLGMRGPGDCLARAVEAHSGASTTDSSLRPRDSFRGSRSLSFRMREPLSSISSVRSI
In short: (§1)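 Test compound (DMSO stock), at a range of concentrations, was added for 2 or 4 h at 37 °C. Receptor–β-arrestin recruitment was read as β-galactosidase enzyme-fragment complementation, with chemiluminescence measured after 1 h in detection reagent at room temperature. Activity was computed from the concentration series.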

[5] = target: S1P3 (EDG3) (Homo sapiens, UniProt Q99500); assay: β-arrestin assay; assay type: cell-based
S1P3 (EDG3), sequence (Q99500 whole entry): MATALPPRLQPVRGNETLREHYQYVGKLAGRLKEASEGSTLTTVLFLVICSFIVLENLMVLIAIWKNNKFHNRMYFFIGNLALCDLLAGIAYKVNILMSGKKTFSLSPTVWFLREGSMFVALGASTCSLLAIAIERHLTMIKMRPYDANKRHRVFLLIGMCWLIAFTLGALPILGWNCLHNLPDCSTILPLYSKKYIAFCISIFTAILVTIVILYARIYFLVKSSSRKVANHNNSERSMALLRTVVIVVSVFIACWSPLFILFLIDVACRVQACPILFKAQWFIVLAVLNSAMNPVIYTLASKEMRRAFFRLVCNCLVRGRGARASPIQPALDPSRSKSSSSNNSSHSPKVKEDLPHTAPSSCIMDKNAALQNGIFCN
In short: as §1

SMILES: CCCCCCCCc1ccc(CCC(N)(CO)CO)cc1 [FTY720, fingolimod]
Lymphocyte reduction 1 week after one administration [1]: 26% | Duration of heart rate decrease [2]: 12 h | Heart rate decrease ([2]; as early as 2 h after treatment, 10 mg/kg): 22% and 20%

SMILES: CN(Cc1cnc2nc(N)nc(N)c2n1)c1ccc(C(=O)N[C@@H](CCC(=O)O)C(=O)O)cc1 [MTX, Methotrexate]
Body weight during treatment [3]: started to decline from Day 10

EC50 [4]: 49.1 nM | EC50 [5]: 17.7 nM
SMILES: CCCCCCCCCCCCC/C=C/[C@@H](O)[C@@H](N)COP(=O)(O)O [S1P, Sphingosine-1-phosphate]
